Reference: PubChem BioAssay
A number with no mark means an inactive call. Results filed as inconclusive are left out. The source made the active and inactive calls.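 The calls were made as follows, unless noted: active = inhibition over a set limit, the all-compound mean plus 3 SD, in both replicate runs; inconclusive = over that limit in just one replicate run; inactive = at or under that limit in both runs.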

How the values were obtained:
[1] = S. cerevisiae growth inhibition in permissive medium (OD615), pilot counter-assay for S. cerevisiae lifespan shortening project, permissive growth control (AID 705;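 active = growth inhibition above 25% in both replicates, a cutoff set 3 SD above the mean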); conditions: OD615, 24 h, at 10 µM, active compounds read high
Method in brief: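 System: engineered DeaD yeast; Medium: permissive raffinose/galactose medium; Compound dosing: 10 µM single dose, 0.25% DMSO; Incubation: 4 h cell pre-growth, 24 h exposure at 30 °C; Technique: OD at 615 nm; Evaluation: growth inhibition from lowered OD615 after 24 h.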

[2] = S. cerevisiae growth inhibition in restrictive medium, OD615, pilot screen, restrictive growth control, yeast lifespan reduction project (AID 706;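 active = growth inhibition above a set limit, 3 SD over mean compound inhibition, in both replicates, cut at about 43% in these data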;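 also: modified DeaD lifespan yeast strain shifted to restrictive glucose medium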); conditions: OD615, 48 h, at 10 µM, active compounds read high
Method in brief: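 Material: modified S. cerevisiae; buffer or medium: CSMM-D glucose medium; doses: one concentration, 10 µM final, 0.25% DMSO; incubation: 48 h compound exposure at 30 °C; detection: optical density at 615 nm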

[3] = doxorubicin toxicity protection in MRP-1 cells – H69AR cells, CellTiter-Glo, duplicate, MRP-1 activator project, pilot screen (AID 807;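 active = viability increase at or above a cutoff of the median across tested compounds plus 3 SD, cut at about 8.5% in these data, passing the limit was not always enough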;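 also: compound pretreatment 18-22 h then 72 h combined with doxorubicin; 0% = doxorubicin alone and 100% = vehicle without doxorubicin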); conditions: H69AR viability with doxorubicin, CellTiter-Glo luminescence; at 10 µM; active compounds read high
[4] = viability of HCT116 without oncogenic beta-catenin – human colon tumor cells, pilot screen (AID 823;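 active = cell viability at or below a set limit in both duplicate runs, the limit being the all-compound median minus 4 SD, cut at about 23% in these data, passing the limit was not always enough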;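 also: 0% = wells killed by 20 µM Hyamine and 100% = untreated DMSO cell wells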); conditions: HCT116 beta-catenin knockout viability, CellTiter-Glo, 60 h; at 10 µM; active compounds read low
[5] = viability of PTEN-null HCT116 cells – cell-based, HCT116 clonal line, CellTiter-Glo, pilot screen (AID 824;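 active = viability at or below 27.92% in each of two runs, the all-compound median minus 4 SD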;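 also: 0% = 20 µM Hyamine control and 100% = vehicle cell control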); conditions: HCT116 PTEN-deleted viability, 60 h, at 10 µM, active compounds read low
[6] = RAM pathway blockade in budding yeast – dse1pr::URA3 reporter, 5-FOA selection, pilot screen (AID 869);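 also: 0% = DMSO wells with no growth and 100% = 10 µM 1-NA-PP1 with full growth; RAM network block rescues cells from 5-FOA so hits raise OD615 growth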; conditions: S. cerevisiae dse1pr::URA3 5-FOA growth, OD615, 2 d; at 10 µM; active compounds read high; strain carries analog-sensitive mutant Cbk1 kinase
[7] = RAM signaling pathway blockade in yeast – S. cerevisiae, Pdr1DBD-CYC8 efflux-inhibited sensitized strain, primary screen (AID 1298;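 active = RAM network inhibition above 8.4% in each of two replicates, 3 SD over the compound average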;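 also: 0% = DMSO untreated cells without growth and 100% = 10 µM 1-NA-PP1 full growth; higher means more yeast growth rescued from 5-FOA killing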); conditions: S. cerevisiae cbk1-as DSE1-URA3 strain, 5-FOA growth OD615, 2 d; at 50 µM; active compounds read high

Compound | growth inhibition [1] [%] | growth inhibition [2] [%] | viability increase [3] | viability [4] | viability [5] | inhibition [6] [%] | RAM network inhibition [7] [%]
CC(=O)c1cccc(NC(=O)c2cc3ccccn3n2)c1 | -5.62 | 4.32 | -2.31% | 99% | 95.8% | 0.705 | -0.31
O=C(C1CCN(S(=O)(=O)c2cccc3cccnc23)CC1)N1CCN(Cc2ccccc2)CC1 | 8.83 | 5.8 | 0.23% | 105% | 99.5% | -0.39 | 1.71
CCOc1cccc(=O)c2c(C)n(CC3CCCO3)c(C)c12 (configuration not stated) | -3.19 | -1.17 | -2.8% | 92.5% | 90.4% | 0.73 | -1.39
COCCNC(=O)CN1C(=O)CSc2cc(S(=O)(=O)N3CCCCCC3)ccc21 | -5.04 | -4.12 | -1.52% | 98.9% | 109% | 2.73 | -0.32
COCCN1C=C(C(=O)OC)C(c2ccc3c(c2)OCO3)C(C(=O)OC)=C1 | -9.64 | 1.92 | 2.8% | 97.9% | 102% | -0.19 | 3.59
O=C(Cn1c(=O)oc2cc(S(=O)(=O)N3CCCC3)ccc21)N1CCN(c2ccccn2)CC1 | 4.62 | 6.56 | 0.96% | 90% | 92.5% | 2.1 | 6.22
CCOC(=O)c1cc(-c2nnc(-c3ccc(Cl)cc3)o2)c(C)nc1C | -16.3 | -14.2 | -0.9% | 99.7% | 93.6% | 2.19 | 2.13
CC(=O)c1c(C)[nH]c(C(=O)Nc2cc(C)ccc2C)c1C | 8.06 | -8.57 | -1.16% | 98.5% | 96.6% | 2.14 | 1.74
Cc1ccc(-c2nc(CS(=O)(=O)CC(=O)N3CCCCCC3)c(C)o2)cc1 | -2.76 | 0.63 | -1.22% | 50% | 70.6% | 0.26 | 4.22
Cc1sc2nc(SCC(=O)NCc3ccco3)n(C)c(=O)c2c1C | -4.25 | -12.5 | -4.96% | 105% | 94.3% | 2.1 | 3.82
CC(=O)Nc1nnc(-c2ccc3c(c2)CCCC3)o1 | -12.7 | 3.68 | -0.69% | 95% | 88.3% | 1.36 | 4.21
Cc1cnc(NC(=O)c2ccc(-c3nc4ccccc4s3)o2)s1 | -7.12 | 10.2 | -3.16% | 98.1% | 96.3% | 0.165 | 0.78
CCCCc1ccc(Nc2ncnc3nc[nH]c23)cc1 | -6.71 | 22.7 | 2.8% | 106% | 94% | -0.1 | 1.66
COc1ccc(C(=O)N2CCC(C(=O)Nc3ccc(OC)c(OC)c3)CC2)cc1 | -6.75 | -8.78 | -0.38% | 89.7% | 89% | 1.28 | 2.4
CC(=O)c1ccc(NC(=O)C2CCC(C)(C(=O)O)C2(C)C)cc1 (configuration not stated) | -7.29 | -11.9 | -0.27% | 97.9% | 106% | 2.73 | 3.04
COc1ccc(OC)c(NC(=O)C2CCCNC2=O)c1 (configuration not stated) | -6.08 | -1.6 | -1.67% | 95.1% | 94.5% | 1.33 | 1.33
O=C(CCCC(=O)Nc1cccnc1)Nc1cccnc1 | -6.39 | 3.58 | -0.66% | 103% | 99.2% | 0.385 | 6.65
Cc1ccc(OCCNC(=O)c2ccccc2N)cc1 | 1.82 | -18.1 | -2.73% | 103% | 97.6% | 0.785 | -0.05

Compound | growth inhibition [1] [%] | growth inhibition [2] [%] | viability increase [3] | viability [4] | viability [5] | inhibition [6] [%] | RAM network inhibition [7] [%]
O=C1Nc2ccc(S(=O)(=O)N3CCCCCC3)c3cccc1c23 | -0.465 | -4.72 | -2.03% | 95.2% | 86.2% | 1.57 | 0.81
CNC(=O)CN1C(=O)CSc2nc(C)cc(C)c21 | -8.87 | -6.29 | 0.88% | 99.9% | 97.8% | 1.83 | 1.73
COc1cccc(N2C(=O)C3CCCN3C2c2ccc(Cl)cc2)c1 (configuration not stated) | 3.31 | 17.5 | -2.51% | 95.2% | 87% | 1.21 | 2.53
CC1(C)CC(=O)N(CC(=O)O)c2ccccc2S1(=O)=O | -4.39 | 4.7 | -0.77% | 99.8% | 96.3% | 1.42 | 4.48
COc1ccc2nc(NC(=O)C3COc4ccccc4O3)sc2c1 (configuration not stated) | -5.73 | -9.21 | 2.25% | 100% | 91.7% | 2.08 | 2.86
COc1ccc(CNc2ccc3cn[nH]c3c2)c(OC)c1OC | -1.74 | 1.43 | -2.25% | 74.7% | 79.7% | -0.465 | 9.01
CCOc1ccc(C2c3c(oc4cc(C)c(C)cc4c3=O)C(=O)N2CCCN2CCOCC2)cc1 (configuration not stated) | -1.96 | -6.06 | -3.05% | 94.1% | 94.6% | 0.615 | 2.24
CC1(C)Cc2c(C#N)c(NCCCO)nc(-c3ccccc3)c2CO1 | -7.54 | -20.9 | -4.65% | 88% | 85.3% | 0.25 | -0.94
Cc1nn(C)c(C)c1NS(=O)(=O)c1ccccc1 | -9.1 | -6.73 | -0.34% | 98% | 88.4% | 0.545 | 6.15
COc1ccc(C2C(C(=O)Nc3ccccn3)=C(C)Nc3ncnn32)c(OC)c1 (configuration not stated) | -8.54 | -6.24 | -1.04% | 101% | 92.1% | 2.48 | 7.85
c1ccc(Cn2ncc3c(N4CCCCC4)ncnc32)cc1 | -0.96 | 8.13 | -0.97% | 96.2% | 95.4% | 0.01 | 3.67
NC(=O)C1(N2CCCCC2)CCN(S(=O)(=O)c2cc(Cl)ccc2Cl)CC1 | 4.2 | 3.53 | 0.74% | 98.7% | 91.1% | 1.56 | 6.42
CCOc1ccc(N(CC(=O)Nc2ccccc2C)S(=O)(=O)c2c(C)noc2C)cc1 | 10.9 | 4.1 | -5.61% | 15.9% (active) | 18.1% (active) | 2.38 | -0.84
Cc1ccc(-c2nc(CS(=O)(=O)CC(=O)NC3CCCCC3C)c(C)o2)cc1 (configuration not stated) | -15.3 | -32.8 | -0.44% | 93% | 87.4% | 1.73 | 7.21
CCOCCn1c(SCc2cccc(C)c2)nc2c1c(=O)[nH]c(=O)n2C | -7.34 | 10 | -5.79% | 98% | 87.4% | 0.905 | 2.37
COc1ccccc1-c1nnc(SCC(=O)Nc2ccc(Cl)cc2Cl)o1 | -2.08 | 9.34 | 2.61% | 97.4% | 91.1% | 1.71 | 8.66
CCOC(=O)N1CCC(N2Cc3cccc(C(=O)NCc4ccccn4)c3C2=O)CC1 | -4.83 | 8.18 | -5.24% | 99.8% | 102% | 2.19 | -1.14
COc1ccccc1CNC(=O)Cn1cc2c(n1)CCCC2 | -6.06 | -7.73 | 13.7% (active) | 107% | 101% | 0.685 | 3.05
